One data set addresses Cytochrome P450 2C9 (Homo sapiens, UniProt P11712). Briefly: Inhibition of CYP2C9 (unknown origin). Format: ADME.
Data set [1] is described as follows: Elimination half life in OF1 mouse plasma at 10 mg/kg, po. Format: ADME, organism-based. On the set-up: dose 10 mg/kg, route oral. To be noted: read-out: beta t1/2 (converted). The procedure, abridged:
(§1)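 Oral gavage at 10 mg/kg to male OF1 mice (vehicle 5% DMSO/0.5% MC/0.2% Tween80, 1.0 mg/mL) or male Sprague-Dawley rats (vehicle 0.5% MC/0.2% Tween80, 1.0 mg/mL). Plasma and brain exposure and half-life determined.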

The nature of data set [2]: Drug degradation in DMSO after 48 hrs at room temperature. Format: physicochemical. To be noted: read-out: Drug degradation. An outline of the steps: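 Compound kept 48 h at room temperature in water, aqueous solutions of pH 1.0–7.4, DMSO, or GI-tract simulation medium. Percent degradation measured.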
For another data set, the species on record is Homo sapiens. Briefly: Inhibition of sigma 2 receptor (unknown origin) at 10 uM. The procedure, abridged:
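CEREP selectivity panel: percent inhibition of control specific binding at 10 µM.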

Data set [3] in a line: Inhibition of p-glycoprotein (unknown origin). The settings on record: human.
Data set [4] can be described thus: AUC in OF1 mouse plasma at 10 mg/kg, po. More on the design: dose 10 mg/kg, route oral. Type of data set: ADME, organism-based. The procedure, abridged: as §1
The next data set has as its target Histamine receptor H3 (Macaca mulatta, UniProt Q865E1). The data set can be described thus: Displacement of [3H]N-alpha-methylhistamine from rhesus monkey histamine H3 receptor expressed in CHO cells. Type of data set: cell-based. An outline of the steps:
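Membranes from CHO cells stably expressing rhesus monkey H3 receptor. Competition binding against [3H]N-α-methylhistamine; Ki values are means of three or more determinations.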

Data set [5] in a line: Ratio of AUC (0 to infinity) in Sprague-Dawley rat brain to AUC (0 to infinity) in Sprague-Dawley rat at 2 mg/kg, iv. The settings on record: read-out: Ratio AUC. More on the design: dose 2 mg/kg, route intravenous. Type of data set: ADME, organism-based. An outline of the steps:
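Male Sprague–Dawley rats received 2 mg/kg i.v. (0.5 mg/mL in saline) or 10 mg/kg p.o. (1.0 mg/mL in 0.5% MC/0.2% Tween80). Plasma and brain AUC0-inf were measured, and the B/P ratio was calculated from i.v. AUC0-inf.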

Another data set has as its system Cynomolgus monkey. Briefly: Cardiotoxicity in cynomolgus monkey assessed as blood arterial pressure and heart rate at 10 mg/kg, iv. Type of data set: toxicity, organism-based, Macaca fascicularis. To be noted: in vivo. More on the design: dose 10 mg/kg, route intravenous. The procedure, abridged:
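Anaesthetized cynomolgus monkeys dosed 10 mg/kg i.v. Arterial blood pressure, heart rate and ECG (PR, QRS, QTc intervals) monitored. Plasma drug sampled at 5, 15 and 30 min post-dose.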

Histamine receptor H3, sequence (Q865E1 whole entry): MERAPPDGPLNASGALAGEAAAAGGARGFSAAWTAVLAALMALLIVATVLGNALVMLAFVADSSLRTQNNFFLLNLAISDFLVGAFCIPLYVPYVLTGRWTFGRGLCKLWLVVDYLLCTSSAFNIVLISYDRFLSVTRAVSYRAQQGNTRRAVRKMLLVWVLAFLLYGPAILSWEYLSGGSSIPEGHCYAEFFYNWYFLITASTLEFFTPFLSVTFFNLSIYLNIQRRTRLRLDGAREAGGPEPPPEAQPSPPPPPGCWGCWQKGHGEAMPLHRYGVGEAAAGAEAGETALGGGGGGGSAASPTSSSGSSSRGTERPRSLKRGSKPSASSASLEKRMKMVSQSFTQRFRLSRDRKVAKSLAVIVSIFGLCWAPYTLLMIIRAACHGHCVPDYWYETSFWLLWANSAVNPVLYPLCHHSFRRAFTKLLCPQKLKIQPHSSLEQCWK
Cytochrome P450 2C9, sequence (P11712 whole entry): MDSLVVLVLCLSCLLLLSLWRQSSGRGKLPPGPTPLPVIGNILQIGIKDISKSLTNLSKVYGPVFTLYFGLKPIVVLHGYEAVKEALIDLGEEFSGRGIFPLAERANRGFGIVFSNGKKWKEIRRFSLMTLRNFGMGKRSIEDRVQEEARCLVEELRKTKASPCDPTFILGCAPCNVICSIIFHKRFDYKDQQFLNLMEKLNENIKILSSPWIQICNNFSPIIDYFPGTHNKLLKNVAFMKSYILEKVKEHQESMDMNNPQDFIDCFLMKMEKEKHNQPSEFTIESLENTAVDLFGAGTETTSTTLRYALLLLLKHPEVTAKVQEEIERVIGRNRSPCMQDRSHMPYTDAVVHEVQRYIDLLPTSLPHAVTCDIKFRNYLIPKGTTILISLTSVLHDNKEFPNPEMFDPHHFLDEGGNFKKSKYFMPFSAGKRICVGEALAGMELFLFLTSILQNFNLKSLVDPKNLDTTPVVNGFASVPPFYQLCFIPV

As to `Cc1cc(N2CC[C@H](N3CCC[C@@H]3C)C2)ccc1NC(=O)C1CCOCC1`, the entries for the “inhibition (INH)” value (at Cytochrome P450 2C9; in data set [3]) were “Active” and “Not Active”, respectively. For the same compound, the half-life in data set [1] was 2.3 h. In addition, in [2], the degraded at 48 h was below 2%. In addition, the inhibition (as a rule, the drop in the measured response relative to a control, in per cent) in the data set listed under Homo sapiens was 53%. Further, the AUC (in general, concentration integrated over time) in [4] turned out to be 3200 ng·h/mL. Besides, on Histamine receptor H3, the Ki – broadly, the dissociation constant of the complex between target and ligand, obtained from inhibition or displacement – was found to be 970 pM. Also, in data set [5], the Kp came to 0.33. Further, the Activity result with Cynomolgus monkey is “Non-toxic”.

For the origin of these results see ChEMBL document CHEMBL2440017, “Discovery of a potent, selective, and orally bioavailable histamine H3 receptor antagonist SAR110068 for the treatment of sleep-wake disorders” (Bioorg Med Chem Lett, 2013).
